In ChEMBL document CHEMBL4014345, “Development of Selective Clk1 and -4 Inhibitors for Cellular Depletion of Cancer-Relevant Proteins” (J Med Chem, 2017):
pIC50: −log10 of the molar value. The source made the active and inactive calls. The rule behind the calls is not given here.

Legend:
[1] = target: T1, Dual specificity protein kinase CLK1 (Homo sapiens, UniProt P49759); assay: Inhibition of recombinant human GST-tagged Clk1 expressed in Escherichia coli at 100 nM using RS repeat substrate peptide after 15 mins in presence of [gamma-32]-ATP
Target sequence in this assay (P49759 whole entry, looked up): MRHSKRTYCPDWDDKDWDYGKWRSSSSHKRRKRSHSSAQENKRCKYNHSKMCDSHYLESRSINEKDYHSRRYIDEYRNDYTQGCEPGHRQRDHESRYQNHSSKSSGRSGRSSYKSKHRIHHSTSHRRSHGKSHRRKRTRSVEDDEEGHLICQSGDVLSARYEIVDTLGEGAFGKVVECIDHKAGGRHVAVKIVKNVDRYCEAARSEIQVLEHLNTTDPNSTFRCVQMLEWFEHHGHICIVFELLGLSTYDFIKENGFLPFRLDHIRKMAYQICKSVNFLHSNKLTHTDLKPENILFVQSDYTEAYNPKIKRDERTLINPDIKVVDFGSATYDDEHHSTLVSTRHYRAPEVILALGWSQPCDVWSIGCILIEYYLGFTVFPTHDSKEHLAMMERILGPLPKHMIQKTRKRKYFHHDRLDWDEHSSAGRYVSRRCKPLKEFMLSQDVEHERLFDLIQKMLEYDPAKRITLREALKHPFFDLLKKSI

[2] = target: T1, Dual specificity protein kinase CLK1; assay: Inhibition of recombinant human GST-tagged Clk1 expressed in Escherichia coli using RS repeat substrate peptide after 15 mins in presence of [gamma-32]-ATP
Target sequence in this assay (P49759 whole entry): as the sequence (P49759 whole entry, looked up) above

T-24 = assay: Cytotoxicity against human T24 cells assessed as growth inhibition after 5 days by MTT assay; format: functional; conditions: T-24, 120 h
Method in brief: (§1)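 They were seeded at 5000 cells per well onto compound or DMSO (0.2% final). Plates were kept 5 days at 37 °C in 5% CO2 with no medium change, then read by MTT.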

MDA-MB-231 = assay: Cytotoxicity against human MDA-MB-231 cells assessed as growth inhibition after 5 days by MTT assay; format: functional; conditions: MDA-MB-231, 120 h; method in brief: as §1
T47D = assay: Cytotoxicity against human T47D cells assessed as growth inhibition after 5 days by MTT assay; format: functional; conditions: 120 h; method in brief: as §1
[3] = target: Dual specificity tyrosine-phosphorylation-regulated kinase 4 (Homo sapiens) (UniProt Q9NR20); assay: Inhibition of DYRK4 (unknown origin) using KKISGRLSPIMTEQ-NH2 as substrate at 1 uM after 15 mins in presence of [gamma-32P]-ATP
[4] = target: Myosin light chain kinase 2, skeletal/cardiac muscle (Homo sapiens) (UniProt Q9H1R3); assay: Inhibition of MLCK2 (unknown origin) at 1 uM after 15 mins
Method in brief: (§2)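 Tested in a commercial kinase profiling panel at an ATP concentration of 100 μM. Data are the mean of duplicates that differed by less than 7%.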

[5] = target: Serine/threonine-protein kinase haspin (Homo sapiens) (UniProt Q8TF76); assay: Inhibition of MBP-Haspin (unknown origin) at 1 uM after 10 mins by TR-FRET assay; method in brief: as §2
[6] = target: Serine/threonine-protein kinase 17A (Homo sapiens) (UniProt Q9UEE5); assay: Inhibition of STK17A (unknown origin) at 1 uM after 15 mins; method in brief: as §2
[7] = target: SRSF protein kinase 2 (Homo sapiens) (UniProt P78362); assay: Inhibition of SRPK2 (unknown origin) at 1 uM; method in brief: as §2
[8] = target: T1, Dual specificity protein kinase CLK1; assay: Inhibition of recombinant human GST-tagged Clk1 expressed in Escherichia coli at 1 uM using RS repeat substrate peptide after 15 mins in presence of [gamma-32]-ATP
Target sequence in this assay (P49759 whole entry, looked up): as above

[9] = target: T2, Dual specificity tyrosine-phosphorylation-regulated kinase 1A (Homo sapiens, UniProt Q13627); assay: Inhibition of N-terminal His6-tagged recombinant human Dyrk1A expressed in Escherichia coli BL21 (DE3) using KKISGRLSPIMTEQ-NH2 as substrate at 1 uM after 15 mins in presence of [gamma-32]-ATP; conditions: 0.25 h
THP-1 = assay: Cytotoxicity against human THP1 cells assessed as growth inhibition after 5 days by MTT assay; format: functional; conditions: THP-1, 120 h; method in brief: as §1
[10] = Cytotoxicity against HEK293 cells assessed as growth inhibition; format: cell-based; conditions: human
Method in brief: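 Cytotoxicity was tested in proliferating HEK293 cells with GI50 as the read-out. Data are the mean of at least two independent experiments.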

[11] = target: Dual specificity tyrosine-phosphorylation-regulated kinase 3 (Homo sapiens) (UniProt O43781); assay: Inhibition of DYRK3 (unknown origin) using KKISGRLSPIMTEQ-NH2 as substrate at 1 uM after 15 mins in presence of [gamma-32P]-ATP
HepG2 = assay: Cytotoxicity against human HepG2 cells assessed as growth inhibition after 5 days by MTT assay; format: functional; conditions: HepG2, 120 h; method in brief: as §1
PBL = assay: Cytotoxicity against human PBL after 2 days by MTT assay; format: cell-based; conditions: 48 h
Method in brief: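 Cells plated at 30 000 per well with test compounds or DMSO control for 2 days, then MTT read-out. LC50 reported as the mean of at least two independent experiments.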

[12] = target: SRSF protein kinase 1 (Homo sapiens) (UniProt Q96SB4); assay: Inhibition of SRPK1 (unknown origin) at 1 uM; method in brief: as §2
[13] = target: T2, Dual specificity tyrosine-phosphorylation-regulated kinase 1A; assay: Inhibition of N-terminal His6-tagged recombinant human Dyrk1A expressed in Escherichia coli BL21 (DE3) using KKISGRLSPIMTEQ-NH2 as substrate after 15 mins in presence of [gamma-32]-ATP
[14] = target: Dual specificity protein kinase CLK4 (Mus musculus) (UniProt O35493); assay: Inhibition of recombinant GST-tagged mouse CLK4 using GRSRSRSRSRSR as substrate at 1 uM after 30 mins in presence of [gamma-32P]-ATP by scintillation counting method
[15] = target: Dual specificity protein kinase CLK3 (Mus musculus) (UniProt O35492); assay: Inhibition of recombinant GST-tagged mouse CLK3 using GRSRSRSRSRSR as substrate at 1 uM after 30 mins in presence of [gamma-32P]-ATP by scintillation counting method
[16] = target: Dual specificity protein kinase CLK2 (Mus musculus) (UniProt O35491); assay: Inhibition of recombinant GST-tagged mouse CLK2 using GRSRSRSRSRSR as substrate at 1 uM after 30 mins in presence of [gamma-32P]-ATP by scintillation counting method
[17] = target: Dual specificity tyrosine-phosphorylation-regulated kinase 1B (Homo sapiens, UniProt Q9Y463); assay: Inhibition of full length recombinant GST-tagged human DYRK1B expressed in baculovirus using KKISGRLSPIMTEQ-NH2 as substrate at 1 uM after 15 mins
Sequence of Dual specificity tyrosine-phosphorylation-regulated kinase 1B (Q9Y463 whole entry, looked up): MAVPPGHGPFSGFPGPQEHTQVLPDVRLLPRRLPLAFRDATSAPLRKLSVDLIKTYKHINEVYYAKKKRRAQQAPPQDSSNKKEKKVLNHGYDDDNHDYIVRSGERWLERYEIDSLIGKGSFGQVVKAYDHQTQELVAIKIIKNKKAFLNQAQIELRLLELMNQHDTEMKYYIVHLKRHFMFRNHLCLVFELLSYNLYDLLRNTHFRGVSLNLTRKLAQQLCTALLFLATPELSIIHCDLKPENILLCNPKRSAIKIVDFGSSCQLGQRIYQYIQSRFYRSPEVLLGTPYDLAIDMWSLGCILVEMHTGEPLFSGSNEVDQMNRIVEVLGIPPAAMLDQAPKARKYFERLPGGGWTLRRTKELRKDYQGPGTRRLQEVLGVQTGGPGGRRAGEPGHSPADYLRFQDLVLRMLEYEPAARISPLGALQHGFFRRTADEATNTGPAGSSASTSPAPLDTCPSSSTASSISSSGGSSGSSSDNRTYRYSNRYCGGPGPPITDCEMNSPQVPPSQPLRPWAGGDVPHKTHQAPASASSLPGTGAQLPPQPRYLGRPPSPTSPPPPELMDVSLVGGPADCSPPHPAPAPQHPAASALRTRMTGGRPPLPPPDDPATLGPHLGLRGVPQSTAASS

Sequence of Dual specificity tyrosine-phosphorylation-regulated kinase 4 (Homo sapiens) (Q9NR20 whole entry): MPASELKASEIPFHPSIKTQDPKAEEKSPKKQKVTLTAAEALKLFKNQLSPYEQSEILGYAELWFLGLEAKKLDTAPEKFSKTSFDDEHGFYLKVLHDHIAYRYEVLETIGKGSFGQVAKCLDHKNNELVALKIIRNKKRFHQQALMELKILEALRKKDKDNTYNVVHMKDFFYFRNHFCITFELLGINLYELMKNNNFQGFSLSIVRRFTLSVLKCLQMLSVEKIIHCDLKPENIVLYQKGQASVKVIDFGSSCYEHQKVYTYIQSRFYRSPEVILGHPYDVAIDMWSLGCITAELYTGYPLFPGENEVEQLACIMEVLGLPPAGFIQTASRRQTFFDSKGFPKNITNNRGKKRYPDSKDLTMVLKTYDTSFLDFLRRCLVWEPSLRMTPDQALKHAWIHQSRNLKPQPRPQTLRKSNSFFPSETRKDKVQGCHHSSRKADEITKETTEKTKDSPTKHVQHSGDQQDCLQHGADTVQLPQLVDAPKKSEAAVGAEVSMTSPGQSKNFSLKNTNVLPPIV
Sequence of Serine/threonine-protein kinase haspin (Homo sapiens) (Q8TF76 whole entry): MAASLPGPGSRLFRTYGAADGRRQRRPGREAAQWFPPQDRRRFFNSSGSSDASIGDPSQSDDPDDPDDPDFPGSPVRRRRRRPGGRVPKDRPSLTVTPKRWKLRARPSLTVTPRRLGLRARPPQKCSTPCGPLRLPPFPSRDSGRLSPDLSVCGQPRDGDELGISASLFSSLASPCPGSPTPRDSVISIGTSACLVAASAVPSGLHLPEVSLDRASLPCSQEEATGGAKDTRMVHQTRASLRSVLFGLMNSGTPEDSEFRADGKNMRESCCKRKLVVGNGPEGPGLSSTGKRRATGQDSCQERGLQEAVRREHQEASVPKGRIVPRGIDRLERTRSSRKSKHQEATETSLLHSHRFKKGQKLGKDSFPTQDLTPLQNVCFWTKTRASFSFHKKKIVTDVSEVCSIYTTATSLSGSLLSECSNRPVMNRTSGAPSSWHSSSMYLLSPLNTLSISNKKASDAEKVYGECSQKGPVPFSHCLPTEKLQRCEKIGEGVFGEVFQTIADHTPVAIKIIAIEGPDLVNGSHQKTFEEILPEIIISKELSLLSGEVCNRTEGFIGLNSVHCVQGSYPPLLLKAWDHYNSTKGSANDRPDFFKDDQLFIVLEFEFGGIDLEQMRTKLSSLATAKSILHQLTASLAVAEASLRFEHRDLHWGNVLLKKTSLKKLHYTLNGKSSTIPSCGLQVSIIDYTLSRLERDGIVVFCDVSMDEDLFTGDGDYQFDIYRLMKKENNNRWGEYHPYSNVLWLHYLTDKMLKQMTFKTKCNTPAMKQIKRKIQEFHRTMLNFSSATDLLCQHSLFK
Sequence of Dual specificity tyrosine-phosphorylation-regulated kinase 3 (Homo sapiens) (O43781 whole entry): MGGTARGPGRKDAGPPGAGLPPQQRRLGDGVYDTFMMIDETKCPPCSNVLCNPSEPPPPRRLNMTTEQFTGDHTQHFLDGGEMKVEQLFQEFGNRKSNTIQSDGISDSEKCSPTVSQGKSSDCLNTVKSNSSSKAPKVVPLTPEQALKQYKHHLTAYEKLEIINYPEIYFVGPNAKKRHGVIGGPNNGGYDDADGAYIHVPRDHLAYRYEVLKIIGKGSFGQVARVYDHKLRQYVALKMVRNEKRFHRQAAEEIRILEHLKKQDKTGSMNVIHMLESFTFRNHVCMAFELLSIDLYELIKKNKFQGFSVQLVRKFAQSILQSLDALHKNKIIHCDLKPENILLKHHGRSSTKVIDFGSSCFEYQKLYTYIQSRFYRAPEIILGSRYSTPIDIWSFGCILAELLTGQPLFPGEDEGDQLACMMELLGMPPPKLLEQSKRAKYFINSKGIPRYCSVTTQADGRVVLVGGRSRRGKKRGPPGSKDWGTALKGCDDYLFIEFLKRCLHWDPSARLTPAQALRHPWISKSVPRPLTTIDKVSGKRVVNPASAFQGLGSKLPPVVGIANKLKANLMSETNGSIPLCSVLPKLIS
Sequence of Serine/threonine-protein kinase 17A (Homo sapiens) (Q9UEE5 whole entry): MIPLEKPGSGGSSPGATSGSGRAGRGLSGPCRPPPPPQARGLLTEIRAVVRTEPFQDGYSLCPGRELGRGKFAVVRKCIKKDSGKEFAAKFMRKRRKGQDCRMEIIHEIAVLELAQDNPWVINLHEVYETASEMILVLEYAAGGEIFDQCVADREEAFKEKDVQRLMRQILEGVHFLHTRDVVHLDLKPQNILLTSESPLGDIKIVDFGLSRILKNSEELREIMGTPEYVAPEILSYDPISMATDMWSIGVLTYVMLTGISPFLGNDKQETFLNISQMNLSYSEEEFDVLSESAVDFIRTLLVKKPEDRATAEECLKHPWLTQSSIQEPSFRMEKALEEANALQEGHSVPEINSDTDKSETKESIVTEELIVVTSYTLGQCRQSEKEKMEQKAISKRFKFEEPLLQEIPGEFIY
Sequence of Dual specificity protein kinase CLK2 (Mus musculus) (O35491 whole entry, looked up): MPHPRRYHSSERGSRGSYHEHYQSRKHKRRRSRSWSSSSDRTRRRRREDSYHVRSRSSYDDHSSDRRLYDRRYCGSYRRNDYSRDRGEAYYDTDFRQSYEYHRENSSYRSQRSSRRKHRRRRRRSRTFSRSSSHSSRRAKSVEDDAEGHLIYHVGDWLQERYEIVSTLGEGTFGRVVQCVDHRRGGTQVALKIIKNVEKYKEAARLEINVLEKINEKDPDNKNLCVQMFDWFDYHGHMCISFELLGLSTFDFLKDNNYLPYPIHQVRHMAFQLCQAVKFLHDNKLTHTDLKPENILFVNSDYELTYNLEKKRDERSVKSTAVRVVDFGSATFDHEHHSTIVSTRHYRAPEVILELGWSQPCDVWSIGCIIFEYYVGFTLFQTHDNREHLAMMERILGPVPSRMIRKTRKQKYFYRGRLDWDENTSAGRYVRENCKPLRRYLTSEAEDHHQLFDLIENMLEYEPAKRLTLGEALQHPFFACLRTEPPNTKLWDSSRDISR
Sequence of SRSF protein kinase 2 (Homo sapiens) (P78362 whole entry, looked up): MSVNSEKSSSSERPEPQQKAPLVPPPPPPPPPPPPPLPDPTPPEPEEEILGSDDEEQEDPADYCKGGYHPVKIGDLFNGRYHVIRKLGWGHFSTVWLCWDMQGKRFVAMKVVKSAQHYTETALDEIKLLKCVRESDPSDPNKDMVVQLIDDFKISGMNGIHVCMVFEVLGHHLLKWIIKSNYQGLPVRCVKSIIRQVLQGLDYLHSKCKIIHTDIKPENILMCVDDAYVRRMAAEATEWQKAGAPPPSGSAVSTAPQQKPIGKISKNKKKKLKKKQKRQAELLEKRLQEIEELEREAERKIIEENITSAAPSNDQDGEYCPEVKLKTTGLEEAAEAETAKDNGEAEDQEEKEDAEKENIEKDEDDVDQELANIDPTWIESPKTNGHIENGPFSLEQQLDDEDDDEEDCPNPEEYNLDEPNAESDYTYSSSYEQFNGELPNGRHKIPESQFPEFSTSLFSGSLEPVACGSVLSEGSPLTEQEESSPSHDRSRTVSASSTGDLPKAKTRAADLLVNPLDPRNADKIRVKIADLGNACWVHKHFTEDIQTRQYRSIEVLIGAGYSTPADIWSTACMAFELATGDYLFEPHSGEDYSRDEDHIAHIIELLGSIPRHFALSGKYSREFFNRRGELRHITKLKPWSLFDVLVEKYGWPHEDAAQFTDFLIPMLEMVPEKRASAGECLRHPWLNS

COc1ccc2sc(C(=O)NCc3ncc[nH]3)cc2c1
inhibition [1]: 0%

COc1ccc2sc(C(=O)Nc3ccccc3)cc2c1
inhibition [1]: 0.54%

COc1ccc2sc(C(=O)N(C)Cc3ccccc3F)cc2c1
inhibition [1]: 43.2%

COc1cccc(CN(C)C(=O)c2cc3cc(OC)ccc3s2)c1
inhibition [1]: 31.6%

COc1ccc2sc(C(=O)NCc3ccccc3)cc2c1
inhibition [1]: 59.4% | pIC50 [2]: 7.08

COc1ccc2sc(C(=O)N(C)CCn3ccnc3)cc2c1
inhibition [1]: 9.4%

COc1cccc(CNC(=O)c2cc3cc(OC)ccc3s2)c1
inhibition [1]: 13.4%

COc1ccc2sc(C(=O)N(C)Cc3cccnc3)cc2c1
GI50 (T-24): 12.5 µM | inhibition [1]: 51% | GI50 (MDA-MB-231): 25.7 µM | pIC50 [2]: 7.09 | GI50 (T47D): 25.4 µM

COC(=O)CNC(=O)c1cc2cc(OC)ccc2s1
inhibition [1]: 0%

COc1ccc2sc(C(=O)N(C)CCc3ccccc3)cc2c1
inhibition [1]: 32.9%

C=CCNC(=O)c1cc2cc(OC)ccc2s1
inhibition [1]: 37%

COc1ccc2sc(C(=O)NCc3cccnc3)cc2c1
inhibition [1]: 28.9%

COc1ccc2sc(C(=O)N(C)Cc3ccc(F)cc3)cc2c1
inhibition [1]: 28.7%

COc1ccc2sc(C(=O)NCc3ccc(F)cc3)cc2c1
inhibition [1]: 23.5%

COc1ccc2sc(C(=O)NCc3ccccc3F)cc2c1
inhibition [1]: 23.2%

COc1ccc2sc(C(=O)N(C)Cc3ccccc3)cc2c1
GI50 (T-24): 2.7 µM | inhibition [1]: 70.6% | inhibition [3]: inactive | inhibition [4]: inactive | inhibition [5]: 12% | inhibition [6]: 23% | inhibition [7]: 10% | inhibition [8]: 81% | inhibition at 1 µM [9]: 54% | GI50 (THP-1): > 30 µM | GI50 [10]: > 30 µM | inhibition [11]: inactive | GI50 (MDA-MB-231): 24.2 µM | pIC50 [2]: 7.35 | GI50 (HepG2): 3.7 µM | LC50 (PBL): > 30 µM | inhibition [12]: 4% | pIC50 [13]: 6.28 | inhibition [14]: 101% | inhibition [15]: 44% | inhibition [16]: 73% | GI50 (T47D): 28.8 µM | inhibition [17]: 58%

COc1ccc2sc(C(=O)Nc3nccs3)cc2c1
inhibition [1]: 28.2%

COc1ccc2sc(C(=O)N[C@@H](C)C(=O)O)cc2c1
inhibition [1]: 0%

COc1ccc2sc(C(=O)N(C)Cc3ccccn3)cc2c1
inhibition [1]: 34.6%
